Experiments:
4T1 tumor-bearing mice [1] = assay: In vivo anti-tumor research in 4T1 tumor-bearing mice; design: species or system BALB/c mice
Summary of the method: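 Female BALB/c mice (6 weeks, 16–18 g) received 4T1 cells (1 × 10^7 cells per mL, 100 μL) s.c. into the right forelimb axilla. At about 100 mm3 tumor volume, mice were randomised (n = 5) to saline, free drug, or drug-loaded hydrogel (1 mg mL-1 drug : 20 mg mL-1 peptide). Dosing was s.c. near the tumor at 100 μL/20 g, giving […], on day 1. Weight and tumor volume were recorded. Tumors and organs were taken at day 7, formalin-fixed, H&E and TUNEL stained.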

4T1 tumor-bearing mice [2] = assay: In vivo biological distribution analysis; design: species or system BALB/c mice; settings: DiR 1 mg kg^−1 s.c. near the tumor, n = 3
Summary of the method: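 4T1 tumor-bearing mice (tumor about 200 mm3) were randomised (n = 3) to free near-infrared dye DiR at 1 mg kg-1 or hydrogel-loaded DiR at the equivalent dose, injected s.c. near the tumor at 100 μL/20 g. Anaesthetised mice were imaged live at 1, 6, 12, 24, 48 and 96 h (λex 748 nm, λem 780 nm). At 96 h, mice were euthanised and organs collected.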

ex vivo fluorescence distribution in tumor and organs (4T1 tumor-bearing mice [2]; 96 hours after administration)	in vivo fluorescence over time (4T1 tumor-bearing mice [2]; live imaging 1–96 hours)	Structure (SMILES)	tumor growth inhibition (4T1 tumor-bearing mice [1]; 7 days, versus NS group, n = 5)	body weight of mice at start (4T1 tumor-bearing mice [1]; day 1, s.c. near the tumor, DOX 1 mg mL^−1, 100 μL/20 g, n = 5) [g]	histology of major organs (H&E) (4T1 tumor-bearing mice [1]; heart, liver, spleen, lung, kidney after 7 days of treatment)	body weight of mice at end (4T1 tumor-bearing mice [1]; within 7 days, s.c. near the tumor, DOX 1 mg mL^−1, 100 μL/20 g, n = 5) [g]
		COc1cccc2c1C(=O)c1c(O)c3c(c(O)c1C2=O)C[C@@](O)(C(=O)CO)C[C@@H]3O[C@H]1C[C@H](N)[C@H](O)[C@H](C)O1 [DOX, doxorubicin]	significant tumor growth inhibition	18.8	significant necrosis of heart and liver cells	16.9
widespread fluorescence distribution	rapidly decreased over time	CCCCCCCCCCCCCCCCCCN1/C(=C/C=C/C=C/C=C/C2=[N+](CCCCCCCCCCCCCCCCCC)c3ccccc3C2(C)C)C(C)(C)c2ccccc21.[I-] [DiR]				
